Experimental data: ChEMBL document CHEMBL4732196, “Structural optimization towards promising β-methyl-4-acrylamido quinoline derivatives as PI3K/mTOR dual inhibitors for anti-cancer therapy: The in vitro and in vivo biological evaluation” (Eur J Med Chem, 2021)
Active and inactive are the calls of the source. The calls are words filed in the database; no cut-off is given here.

Columns and labels:
[1] = test system: U87; assay: Inhibition of PI3K in human U87MG cells assessed as suppression of phosphorylation of AKT at Thr308 residue at 25 nM after 3 hrs by Western blot analysis; type: cell-based
Outline: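 U87MG cells seeded at 1×10^6 per well, incubated overnight at 37 °C, 5% CO₂, then treated at various concentrations for 3 h at 37 °C. Western blot for phospho-Akt (Ser473, Thr308), phospho-S6 (Ser235/236) and phospho-4E-BP1 (Thr37/46), with GAPDH as internal control. Bands quantified as mean ± SD, n = 3 biological replicates, versus untreated cells.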

[2] = target: Citron Rho-interacting kinase (Homo sapiens) (UniProt O14578); assay: Inhibition of human partial length CIT (M68 to E432 residues) expressed in bacterial expression system assessed as residual activity at 10 uM by kinome scan method relative to control
Outline: (§1)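 KINOMEscan binding assay, test compound at 10 μM against a 52-kinase panel. % Ctrl = (compound signal − positive control signal)/(negative control signal − positive control signal) × 100, with DMSO as negative control (100%) and a positive control (0%).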

[3] = target: Cyclin-G-associated kinase (Homo sapiens) (UniProt O14976); assay: Inhibition of human partial length GAK (G13 to Y338 residues) expressed in bacterial expression system assessed as residual activity at 10 uM by kinome scan method relative to control; outline: as §1
[4] = AUC(0 to infinity) in Sprague-Dawley rat at 5 mg/kg, po; type: ADME, organism-based; design: time infinity, route oral, dose 5 mg/kg; settings: in vivo
Outline: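 Male Sprague-Dawley rats (n = 3) given a single oral gavage of 5 mg/kg as a homogeneous opaque suspension in 0.5% methylcellulose; plasma concentration-time curves used to derive mean PK parameters.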

[5] = target: Receptor-interacting serine/threonine-protein kinase 1 (Homo sapiens) (UniProt Q13546); assay: Inhibition of human partial length RIPK1 (M1 to K305 residues) expressed in bacterial expression system assessed as residual activity at 10 uM by kinome scan method relative to control
Outline: (§2)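 KINOMEscan competitive binding screen at 10 μM test compound against a 52-kinase panel. Output is % Ctrl = (test signal − positive control signal)/(negative control signal − positive control signal) × 100. DMSO is the negative control (100%) and the positive control is set to 0%.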

[6] = target: Receptor tyrosine-protein kinase erbB-3 (Homo sapiens) (UniProt P21860); assay: Inhibition of human partial length ERBB3 (G684 to A987 residues) expressed in mammalian expression system assessed as residual activity at 10 uM by kinome scan method relative to control; outline: as §1
[7] = target: Microtubule-associated serine/threonine-protein kinase 1 (Homo sapiens) (UniProt Q9Y2H9); assay: Inhibition of human partial length MAST1 (S346 to V730 residues) expressed in bacterial expression system assessed as residual activity at 10 uM by kinome scan method relative to control; outline: as §1
Sequence of Microtubule-associated serine/threonine-protein kinase 1 (Homo sapiens) (Q9Y2H9 whole entry, looked up, the tested form may be a part): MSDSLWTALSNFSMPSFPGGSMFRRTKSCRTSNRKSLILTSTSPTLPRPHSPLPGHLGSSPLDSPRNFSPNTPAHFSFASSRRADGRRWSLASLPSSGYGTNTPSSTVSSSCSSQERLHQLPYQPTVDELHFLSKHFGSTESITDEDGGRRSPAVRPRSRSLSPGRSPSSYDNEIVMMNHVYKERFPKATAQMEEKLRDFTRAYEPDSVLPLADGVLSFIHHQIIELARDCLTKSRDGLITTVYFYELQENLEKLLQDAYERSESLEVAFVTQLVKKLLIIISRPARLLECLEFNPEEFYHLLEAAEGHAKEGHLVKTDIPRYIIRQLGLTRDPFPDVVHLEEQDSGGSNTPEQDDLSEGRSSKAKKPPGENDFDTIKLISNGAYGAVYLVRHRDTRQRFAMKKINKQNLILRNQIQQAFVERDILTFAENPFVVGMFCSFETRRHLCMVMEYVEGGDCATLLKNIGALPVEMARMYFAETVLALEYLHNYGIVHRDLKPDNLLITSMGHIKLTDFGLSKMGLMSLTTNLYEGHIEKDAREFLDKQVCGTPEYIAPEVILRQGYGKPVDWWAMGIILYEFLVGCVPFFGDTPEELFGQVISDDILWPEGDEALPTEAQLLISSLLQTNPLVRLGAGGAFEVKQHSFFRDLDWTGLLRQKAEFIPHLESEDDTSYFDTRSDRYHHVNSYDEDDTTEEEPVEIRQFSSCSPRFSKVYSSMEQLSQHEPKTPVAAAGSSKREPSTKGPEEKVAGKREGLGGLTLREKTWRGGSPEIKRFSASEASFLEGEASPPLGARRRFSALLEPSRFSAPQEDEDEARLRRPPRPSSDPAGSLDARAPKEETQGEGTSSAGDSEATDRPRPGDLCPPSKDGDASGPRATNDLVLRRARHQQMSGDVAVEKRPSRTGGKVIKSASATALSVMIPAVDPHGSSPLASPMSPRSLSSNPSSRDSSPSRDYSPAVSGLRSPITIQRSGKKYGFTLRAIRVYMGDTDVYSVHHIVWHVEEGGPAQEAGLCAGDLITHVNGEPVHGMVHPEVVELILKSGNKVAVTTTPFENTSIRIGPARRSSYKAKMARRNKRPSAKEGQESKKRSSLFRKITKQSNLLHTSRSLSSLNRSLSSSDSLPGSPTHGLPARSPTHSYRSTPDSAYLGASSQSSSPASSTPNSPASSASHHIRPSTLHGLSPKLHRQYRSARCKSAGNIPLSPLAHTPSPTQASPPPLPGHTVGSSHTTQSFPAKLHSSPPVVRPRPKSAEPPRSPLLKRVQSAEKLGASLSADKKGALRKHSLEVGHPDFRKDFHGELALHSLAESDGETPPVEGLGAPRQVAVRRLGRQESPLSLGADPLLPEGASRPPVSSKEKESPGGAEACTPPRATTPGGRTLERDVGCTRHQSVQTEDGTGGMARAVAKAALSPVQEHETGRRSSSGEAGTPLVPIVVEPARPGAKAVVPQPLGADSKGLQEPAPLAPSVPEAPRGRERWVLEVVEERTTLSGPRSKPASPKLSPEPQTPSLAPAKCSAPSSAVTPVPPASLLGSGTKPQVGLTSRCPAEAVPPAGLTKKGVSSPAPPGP

[8] = target: T1, Serine/threonine-protein kinase mTOR (Homo sapiens, UniProt P42345); assay: Inhibition of mTOR in human U87MG cells assessed as suppression of phosphorylation of S6 ribosomal at 25 nM after 3 hrs by Western blot analysis; settings: U87
[9] = target: Mitogen-activated protein kinase kinase kinase 15 (Homo sapiens) (UniProt Q6ZN16); assay: Inhibition of human partial length MAP3K15 (T625 to L932 residues) expressed in bacterial expression system assessed as residual activity at 10 uM by kinome scan method relative to control; outline: as §1
Sequence of Mitogen-activated protein kinase kinase kinase 15 (Homo sapiens) (Q6ZN16 whole entry, the tested form may be a part): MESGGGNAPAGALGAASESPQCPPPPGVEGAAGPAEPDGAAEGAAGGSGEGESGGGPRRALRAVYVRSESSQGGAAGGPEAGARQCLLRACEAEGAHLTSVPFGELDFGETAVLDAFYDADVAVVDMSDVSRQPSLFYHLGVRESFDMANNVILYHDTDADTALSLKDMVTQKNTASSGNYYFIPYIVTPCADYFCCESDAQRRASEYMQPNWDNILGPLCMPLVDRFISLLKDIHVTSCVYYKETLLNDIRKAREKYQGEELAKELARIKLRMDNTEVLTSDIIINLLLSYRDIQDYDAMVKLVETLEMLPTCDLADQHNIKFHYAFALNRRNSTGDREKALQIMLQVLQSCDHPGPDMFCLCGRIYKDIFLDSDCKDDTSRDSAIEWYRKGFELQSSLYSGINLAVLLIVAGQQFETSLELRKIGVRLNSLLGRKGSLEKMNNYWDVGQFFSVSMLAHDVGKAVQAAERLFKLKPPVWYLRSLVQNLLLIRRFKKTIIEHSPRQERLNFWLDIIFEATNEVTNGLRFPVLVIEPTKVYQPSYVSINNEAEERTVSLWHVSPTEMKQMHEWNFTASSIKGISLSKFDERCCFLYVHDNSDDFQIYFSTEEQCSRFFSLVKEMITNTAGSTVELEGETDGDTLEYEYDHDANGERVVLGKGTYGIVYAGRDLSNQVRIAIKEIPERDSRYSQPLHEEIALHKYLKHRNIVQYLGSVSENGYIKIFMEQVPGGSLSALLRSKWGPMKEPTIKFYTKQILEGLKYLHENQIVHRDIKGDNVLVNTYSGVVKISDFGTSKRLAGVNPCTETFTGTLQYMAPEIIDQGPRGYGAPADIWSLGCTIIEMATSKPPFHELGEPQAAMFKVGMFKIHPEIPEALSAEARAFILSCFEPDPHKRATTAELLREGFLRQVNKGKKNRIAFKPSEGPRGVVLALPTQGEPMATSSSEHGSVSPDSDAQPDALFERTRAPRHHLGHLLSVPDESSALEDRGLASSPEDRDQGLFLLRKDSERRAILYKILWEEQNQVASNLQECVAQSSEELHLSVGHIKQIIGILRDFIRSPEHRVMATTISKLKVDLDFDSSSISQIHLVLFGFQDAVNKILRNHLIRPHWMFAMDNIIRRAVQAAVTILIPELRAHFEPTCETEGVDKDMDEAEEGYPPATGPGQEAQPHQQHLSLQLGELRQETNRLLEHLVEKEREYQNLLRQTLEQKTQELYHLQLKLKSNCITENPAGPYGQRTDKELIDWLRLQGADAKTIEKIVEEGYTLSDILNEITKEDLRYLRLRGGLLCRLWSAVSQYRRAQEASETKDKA

[10] = target: Dual specificity mitogen-activated protein kinase kinase 5 (Homo sapiens) (UniProt Q13163); assay: Inhibition of human partial length MEK5 (L98 to P448 residues) expressed in mammalian expression system assessed as residual activity at 10 uM by kinome scan method relative to control; outline: as §1
Sequence of Dual specificity mitogen-activated protein kinase kinase 5 (Homo sapiens) (Q13163 whole entry, the tested form may be a part): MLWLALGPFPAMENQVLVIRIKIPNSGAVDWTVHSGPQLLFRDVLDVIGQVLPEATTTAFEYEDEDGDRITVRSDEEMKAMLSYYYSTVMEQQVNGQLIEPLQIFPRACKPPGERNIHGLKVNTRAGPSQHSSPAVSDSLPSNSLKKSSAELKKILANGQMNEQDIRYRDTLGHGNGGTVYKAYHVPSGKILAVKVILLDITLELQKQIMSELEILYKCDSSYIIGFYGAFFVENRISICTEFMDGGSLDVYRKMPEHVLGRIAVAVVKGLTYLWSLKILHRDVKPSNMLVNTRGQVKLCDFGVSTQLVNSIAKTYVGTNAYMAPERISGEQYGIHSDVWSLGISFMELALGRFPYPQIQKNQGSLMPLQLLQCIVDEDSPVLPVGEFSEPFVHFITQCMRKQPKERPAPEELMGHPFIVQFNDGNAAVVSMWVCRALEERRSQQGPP

[11] = Toxicity in ICR nude mouse xenografted with U87MG cells assessed as reduction in body weight at 30 to 60 mg/kg, po every other day for 24 days; type: organism-based; settings: in vivo, 576 h, dose 30-60 mg/kg, time 24 day
Outline: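 Male ICR nude mice were implanted subcutaneously with 5 × 10^6 U87MG cells. When tumors reached about 200 mm³, mice were randomized and given 30 or 60 mg/kg by oral gavage every other day for 24 days. Body weight and tumor volume (length × width² × 0.5) were recorded every 4 days, with a vehicle-treated group as comparator.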

[12] = target: Cyclin-dependent kinase-like 3 (Homo sapiens) (UniProt Q8IVW4); assay: Inhibition of human partial length CDKL1 (M1 to D327 residues) expressed in bacterial system assessed as residual activity at 10 uM by kinome scan method relative to control; outline: as §1
Sequence of Cyclin-dependent kinase-like 3 (Homo sapiens) (Q8IVW4 whole entry, looked up, the tested form may be a part): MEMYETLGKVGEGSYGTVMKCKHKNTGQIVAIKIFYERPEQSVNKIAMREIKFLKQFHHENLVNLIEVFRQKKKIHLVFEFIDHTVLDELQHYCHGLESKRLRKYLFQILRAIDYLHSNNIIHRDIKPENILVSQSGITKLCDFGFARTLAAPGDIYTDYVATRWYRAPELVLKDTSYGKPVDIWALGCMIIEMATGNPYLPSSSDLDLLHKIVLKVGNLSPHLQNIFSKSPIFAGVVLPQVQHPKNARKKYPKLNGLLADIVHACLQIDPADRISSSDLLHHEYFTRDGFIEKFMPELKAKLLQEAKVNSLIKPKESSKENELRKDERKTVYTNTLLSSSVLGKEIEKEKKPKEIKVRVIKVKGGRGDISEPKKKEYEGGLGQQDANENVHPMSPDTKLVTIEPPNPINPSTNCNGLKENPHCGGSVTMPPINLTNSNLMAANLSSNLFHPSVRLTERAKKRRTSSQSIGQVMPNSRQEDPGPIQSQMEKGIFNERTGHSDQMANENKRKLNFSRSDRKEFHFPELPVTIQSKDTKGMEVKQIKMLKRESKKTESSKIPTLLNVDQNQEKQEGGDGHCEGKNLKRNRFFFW

[13] = target: Phosphatidylinositol 4-phosphate 5-kinase type-1 gamma (Homo sapiens) (UniProt O60331); assay: Inhibition of human full length PIP5K1C (M1 to H562 residues) expressed in bacterial expression system assessed as residual activity at 10 uM by kinome scan method relative to control; outline: as §1
Sequence of Phosphatidylinositol 4-phosphate 5-kinase type-1 gamma (Homo sapiens) (O60331 whole entry, the tested form may be a part): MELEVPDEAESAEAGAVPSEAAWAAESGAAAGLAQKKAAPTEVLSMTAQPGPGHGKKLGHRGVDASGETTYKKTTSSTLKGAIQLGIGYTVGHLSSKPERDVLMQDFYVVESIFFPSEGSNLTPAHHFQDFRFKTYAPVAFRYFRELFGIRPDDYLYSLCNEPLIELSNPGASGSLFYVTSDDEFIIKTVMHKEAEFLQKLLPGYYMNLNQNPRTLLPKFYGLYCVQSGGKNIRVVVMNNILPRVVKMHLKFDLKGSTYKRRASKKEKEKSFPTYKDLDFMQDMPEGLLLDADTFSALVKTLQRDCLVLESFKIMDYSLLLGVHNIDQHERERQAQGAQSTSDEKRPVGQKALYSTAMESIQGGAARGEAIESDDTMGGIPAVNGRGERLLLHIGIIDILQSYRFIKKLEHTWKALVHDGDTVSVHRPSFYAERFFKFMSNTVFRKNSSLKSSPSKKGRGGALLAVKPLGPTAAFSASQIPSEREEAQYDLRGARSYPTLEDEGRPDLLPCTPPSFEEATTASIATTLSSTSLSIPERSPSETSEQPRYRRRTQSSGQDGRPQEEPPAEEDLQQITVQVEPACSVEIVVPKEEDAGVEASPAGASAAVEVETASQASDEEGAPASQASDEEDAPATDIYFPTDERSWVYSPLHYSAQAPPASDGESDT

[14] = target: Serine/threonine-protein kinase 32A (Homo sapiens) (UniProt Q8WU08); assay: Inhibition of human full length YANK1 (M1 to L396 residues) expressed in mammalian expression system assessed as residual activity at 10 uM by kinome scan method relative to control; outline: as §1
[15] = target: Cyclin-dependent kinase 14 (Homo sapiens) (UniProt O94921); assay: Inhibition of human full length PFTK1 (M1 to H451 residues) expressed in bacterial expression system assessed as residual activity at 10 uM by kinome scan method relative to control; outline: as §1
Sequence of Cyclin-dependent kinase 14 (Homo sapiens) (O94921 whole entry, the tested form may be a part): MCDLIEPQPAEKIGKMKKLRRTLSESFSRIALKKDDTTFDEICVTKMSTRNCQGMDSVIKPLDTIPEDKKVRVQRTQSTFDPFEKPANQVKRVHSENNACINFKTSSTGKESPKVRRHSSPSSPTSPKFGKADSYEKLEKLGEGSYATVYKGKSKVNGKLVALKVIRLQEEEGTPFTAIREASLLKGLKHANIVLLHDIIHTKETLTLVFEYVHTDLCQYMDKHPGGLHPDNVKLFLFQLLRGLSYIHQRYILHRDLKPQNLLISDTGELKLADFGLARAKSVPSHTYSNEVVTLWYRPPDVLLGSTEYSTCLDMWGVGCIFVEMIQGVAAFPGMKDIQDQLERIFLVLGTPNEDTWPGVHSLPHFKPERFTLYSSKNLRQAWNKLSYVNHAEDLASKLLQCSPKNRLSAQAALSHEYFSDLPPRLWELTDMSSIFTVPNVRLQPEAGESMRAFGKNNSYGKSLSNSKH

[16] = target: Membrane-associated tyrosine- and threonine-specific cdc2-inhibitory kinase (Homo sapiens) (UniProt Q99640); assay: Inhibition of human partial length PKMYT1 (A88 to G366 residues) expressed in bacterial expression system assessed as residual activity at 10 uM by kinome scan method relative to control; outline: as §2
[17] = target: 1-phosphatidylinositol 3-phosphate 5-kinase (Homo sapiens) (UniProt Q9Y2I7); assay: Inhibition of human partial length PIKFYVE (F1512 to C2098 residues) expressed in mammalian expression system assessed as residual activity at 10 uM by kinome scan method relative to control; outline: as §2
[18] = test system: U-87 MG; assay: Antitumour activity against human U87MG cells xenografted in ICR nude mouse assessed as tumour growth inhibition at 60 mg/kg, po every other day for 24 days relative to control; type: functional, organism-based; settings: U-87MG ATCC, time 24.0 day
Outline: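 Male ICR nude mice inoculated subcutaneously with 5 × 10⁶ U87MG cells. Once tumours reached about 200 mm³, mice were randomised and dosed by oral gavage every other day for 24 days. Tumour volume (length × width² × 0.5) and body weight recorded every 4 days. Inhibition = 100 × {1 − [(final − initial volume) treated]/[(final − initial volume) vehicle]}.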

[19] = target: T1, Serine/threonine-protein kinase mTOR; assay: Inhibition of human partial length mTOR (L1382 to W2549 residues) expressed in mammalian expression system assessed as residual activity at 10 uM by kinome scan method relative to control; outline: as §2
[20] = target: Cyclin-dependent kinase 17 (Homo sapiens) (UniProt Q00537); assay: Inhibition of human full length PCTK2 (M1 to F523 residues) expressed in bacterial expression system assessed as residual activity at 10 uM by kinome scan method relative to control; outline: as §1

In the case of `COc1ncc(-c2ccc3nccc(/C(C)=C/C(=O)N4CCN(C)CC4)c3c2)cc1NS(=O)(=O)c1ccc(F)cc1F`, the inhibition [1] was “Active”, the Activity [2] was 71% and the Activity [3] was 22%. For the same compound, the AUC(0-inf) [4] was 1450 ng·h/mL, the Activity [5] was 87% and the Activity [6] was 89%. The Activity [7] was 58%, the inhibition [8] was “Active” and the Activity [9] was 45%. For the same compound, the Activity [10] was 63%, the Activity [11] was “Non-Toxic” and the Activity [12] was 100%. It also gave an Activity [13] of 35%, an Activity [14] of 84% and an Activity [15] of 78%. The Activity [16] was 70%, the Activity [17] was 1.9% and the TGI [18] was “Active”. The Activity [19] was 0% and the Activity [20] was 100%.
